Results from ChEMBL document CHEMBL1142571, “Antiprotozoal compounds from Psorothamnus polydenius” (J Nat Prod, 2005).
Converted amounts (≈) assume the structure as drawn.

Assays:
[1] = tested on: Leishmania mexicana; assay: Antileishmanial activity against Leishmania mexicana MNYC/BZ/62/M379 infected in C57BL/6 mouse peritoneal macrophages assessed as reduction in infection at 3.1 ug/ml after 72 hrs relative to control; format: functional; parameters: scale not given: the % may be the effect or the level left
In short: (§1)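 Mouse peritoneal macrophages were infected with promastigotes in supplemented DMEM on chamber slides for 24 h at 33 °C under 5% CO2. They were washed with HBSS and given serial drug dilutions for 72 h. Cells were then methanol-fixed and stained with 0.04% Giemsa for 35 min. At least 200 cells per sample were counted under oil immersion, and the value is the % decrease in infected macrophages versus untreated wells.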

[2] = Selectivity for Leishmania donovani MHOM/SD/62/1S-CL2D axenic amastigotes over african green monkey Vero cells
[3] = tested on: Vero; assay: Cytotoxicity against african green monkey Vero cells after 72 hrs by cell-titer assay; format: cell-based; conditions: Chlorocebus sabaeus
In short: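 Vero cells (1000/well) in Eagle's MEM with Earle's salts, penicillin/streptomycin and 10% FBS were seeded with serial compound dilutions for 72 h at 37 °C under 5% CO2. CellTiter reagent was then added for 12-14 h, and absorbance was read at 490 nm.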

[4] = tested on: Leishmania donovani; assay: Antileishmanial activity against Leishmania donovani MHOM/SD/62/1S-CL2D axenic amastigotes after 3 days by tetrazolium dye method; format: functional, organism-based; conditions: 72 h
In short: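 L. donovani amastigote-like parasites grown axenically were exposed to compounds for three days. Viability was read with the tetrazolium-based CellTiter reagent.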

[5] = tested on: Trypanosoma brucei brucei; assay: Antitrypanosomal activity against blood stream-form of Trypanosoma brucei brucei MITat1.2 after 72 hrs by MTT assay; format: functional, organism-based
In short: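 Late-log bloodstream-form T. b. brucei in HMI-9 were incubated with or without compound for 72 h at 37 °C under 5% CO2. MTT (25 µL of a 5 mg/mL stock) was added for 2 h, then 10% SDS in 50% aqueous DMF for 3-4 h. OD was read at 570 nm, and IC50 is 50% growth inhibition versus untreated control.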

[6] = tested on: Leishmania mexicana; assay: Antileishmanial activity against Leishmania mexicana MNYC/BZ/62/M379 infected in C57BL/6 mouse peritoneal macrophages assessed as reduction in infection at 12.5 ug/ml after 72 hrs relative to control; format: functional; parameters: scale not given: the % may be the effect or the level left; in short: as §1
[7] = tested on: Leishmania mexicana; assay: Antileishmanial activity against Leishmania mexicana MNYC/BZ/62/M379 infected in C57BL/6 mouse peritoneal macrophages assessed as reduction in infection at 6.3 ug/ml after 72 hrs relative to control; format: functional; parameters: scale not given: the % may be the effect or the level left; in short: as §1
[8] = tested on: J774.A1; assay: Cytotoxicity against mouse J774A1 cells after 72 hrs by cell-titer assay; format: cell-based; conditions: J774.A1, 72 h
In short: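 J774 A.1 macrophages (5000/well) in DMEM with penicillin/streptomycin and 10% FBS were seeded with serial compound dilutions for 72 h at 37 °C under 5% CO2. Viability was read by CellTiter, with 12-14 h color development and absorbance at 490 nm.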

[9] = tested on: Leishmania mexicana; assay: Antileishmanial activity against Leishmania mexicana MNYC/BZ/62/M379 infected in C57BL/6 mouse peritoneal macrophages assessed as reduction in infection at 0.014 ug/ml after 72 hrs relative to control; format: functional; parameters: scale not given: the % may be the effect or the level left; in short: as §1
[10] = tested on: Leishmania mexicana; assay: Antileishmanial activity against Leishmania mexicana MNYC/BZ/62/M379 infected in C57BL/6 mouse peritoneal macrophages assessed as reduction in infection at 0.116 ug/ml after 72 hrs relative to control; format: functional; parameters: scale not given: the % may be the effect or the level left; in short: as §1
[11] = tested on: Leishmania mexicana; assay: Antileishmanial activity against Leishmania mexicana MNYC/BZ/62/M379 infected in C57BL/6 mouse peritoneal macrophages assessed as reduction in infection at 0.029 ug/ml after 72 hrs relative to control; format: functional; parameters: scale not given: the % may be the effect or the level left; in short: as §1
[12] = tested on: Leishmania mexicana; assay: Antileishmanial activity against Leishmania mexicana MNYC/BZ/62/M379 infected in C57BL/6 mouse peritoneal macrophages assessed as reduction in infection at 25 ug/ml after 72 hrs relative to control; format: functional; parameters: scale not given: the % may be the effect or the level left; in short: as §1
[13] = tested on: Leishmania mexicana; assay: Antileishmanial activity against Leishmania mexicana MNYC/BZ/62/M379 infected in C57BL/6 mouse peritoneal macrophages assessed as reduction in infection at 50 ug/ml after 72 hrs relative to control; format: functional; parameters: scale not given: the % may be the effect or the level left; in short: as §1

Row | IC50 [4] | IC50 [5] | Compound | Activity [1] | Ratio IC50 [2] | IC50 [3] | Activity [6] | Activity [7] | IC50 [8] | Activity [9] | Activity [10] | Activity [11] | Activity [12] | Activity [13]
1 | 5 µg/mL (≈ 16.8 µM) | 6.3 µg/mL (≈ 21.1 µM) | COc1c(C)c(O)c(C)c(O)c1C(=O)/C=C/c1ccccc1 | 28% | 2.6 | 12.9 µg/mL (≈ 43.2 µM) | 96% | 61% | 7.7 µg/mL (≈ 25.8 µM) | – | – | – | – | –
2 | 7.5 µg/mL (≈ 23.9 µM) | 6.8 µg/mL (≈ 21.6 µM) | COc1c(C)c(O)c(C)c(O)c1C(=O)/C=C/c1ccccc1O | 6% | 1.8 | 13.3 µg/mL (≈ 42.3 µM) | 96% | 34% | 9.3 µg/mL (≈ 29.6 µM) | – | – | – | – | –
3 | – | – | C[C@@H]1[C@H](O)[C@@H](C)/C=C/C=C/C=C/C=C/C=C/C=C/C=C/[C@H](O[C@@H]2O[C@H](C)[C@@H](O)[C@H](N)[C@@H]2O)C[C@@H]2O[C@](O)(C[C@@H](O)C[C@@H](O)[C@H](O)CC[C@@H](O)C[C@@H](O)CC(=O)O[C@H]1C)C[C@H](O)[C@H]2C(=O)O [AMPHOTERICIN B] | – | – | – | – | – | – | 59% | 95% | 85% | – | –
4 | 7.5 µg/mL (≈ 24.2 µM) | 21.6 µg/mL (≈ 69.6 µM) | COC1=C(C)C(=O)C(C)(C)C(=O)/C1=C1\C=Cc2ccccc2O1 [DALRUBONE] | – | 5.9 | 44.5 µg/mL (≈ 143 µM) | 41% | 1% | 30.1 µg/mL (≈ 97 µM) | – | – | – | 97% | –
5 | > 100 µg/mL | 28.9 µg/mL (≈ 102 µM) | Cc1c(O)c(C)c2c(c1O)C(=O)C[C@@H](c1ccccc1)O2 [DEMETHOXYMATTEUCINOL] | – | – | > 50 µg/mL | – | – | > 50 µg/mL | – | – | – | – | –
6 | 25 µg/mL (≈ 86.7 µM) | 25 µg/mL (≈ 86.7 µM) | O=C1C[C@@H](c2ccc(O)c(O)c2)Oc2cc(O)cc(O)c21 [ERIODICTYOL] | – | – | 36.5 µg/mL (≈ 127 µM) | 30% | – | 32.8 µg/mL (≈ 114 µM) | – | – | – | 55% | 76%
7 | 1.4 µg/mL (≈ 4.11 µM) | 0.007 µg/mL (≈ 0.0206 µM) | N=C(N)c1ccc(OCCCCCOc2ccc(C(=N)N)cc2)cc1 [PENTAMIDINE] | – | – | > 50 µg/mL | – | – | 12.9 µg/mL (≈ 37.9 µM) | – | – | – | – | –
8 | – | 0.193 µg/mL (≈ 0.149 µM) | Cc1ccc(C(=O)Nc2ccc(S(=O)(=O)O)c3cc(S(=O)(=O)O)cc(S(=O)(=O)O)c23)cc1NC(=O)c1cccc(NC(=O)Nc2cccc(C(=O)Nc3cc(C(=O)Nc4ccc(S(=O)(=O)O)c5cc(S(=O)(=O)O)cc(S(=O)(=O)O)c45)ccc3C)c2)c1 [SURAMIN] | – | – | – | – | – | – | – | – | – | – | –
